In brackets after ≈: the same amount, converted by molar mass. *1 amine or outer side, *2 acyl side, *3 side chain or, on linkers, in order; H or OH if unused. Where a SMILES comes first, the peptide text is derived from it. Bridges are numbered along the chain shown (N, C = ends). [ ]: non-standard residue; d: D form. The star is where a group is joined. pTerphenylCO(4''-OnC5H11) = CCCCCOc1ccc(-c2ccc(-c3ccc(C(=O)*)cc3)cc2)cc1; Orn(4R-OH,5R-OH) = O=C([C@H](C[C@@H](O)[C@@H](O)N[*:3])N[*:1])[*:2]; hTyr(3S-OH,4S-OH) = N[C@H](C(=O)O)[C@H](O)[C@@H](O)c1ccc(O)cc1; Pro(3S-OH,4S-Me) = C[C@H]1CN[C@H](C(=O)O)[C@H]1O; Hyp = O=C(O)[C@@H]1C[C@@H](O)CN1
Legend:
Saccharomyces cerevisiae [1] = assay: Antifungal activity against Saccharomyces cerevisiae BY4742 by CLSI method; assay type: functional
Candida albicans [2] = assay: Antifungal activity against Candida albicans Sc5314 by CLSI method; assay type: functional
Saccharomyces cerevisiae [3] = assay: Antifungal activity against FKS1 deficient Saccharomyces cerevisiae BY4742 by CLSI method; assay type: functional
[4] = Inhibition of Candida metapsilosis 960161 glucan synthase assessed as [3H]UDPG incorporation
Outline: (§1)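 Cells were grown with vigorous shaking at 30°C to early stationary phase in YPD. Membrane GS was partially purified by product entrapment, using 10-fold more cells for low-activity strains. The polymerization assay was started by adding GS, with drug serially diluted from 0.01 to 10,000 ng/ml. Reactions ran 60 min at 25°C and were stopped on ice. IC50 came from sigmoidal variable-slope fits, as arithmetic means ± SD of three repetitions on three days.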

Candida albicans [5] = assay: Antifungal activity against Candida albicans ATCC 36082 by CLSI method; assay type: functional
[6] = Inhibition of Candida albicans M122 glucan synthase assessed as [3H]UDPG incorporation; outline: as §1
[7] = Inhibition of Candida parapsilosis H5 glucan synthase assessed as [3H]UDPG incorporation; outline: as §1
Candida metapsilosis [8] = assay: Antifungal activity against Candida metapsilosis 960161 by CLSI method; assay type: functional; details: Lodderomyces metapsilosis
[9] = Inhibition of Candida parapsilosis H4 glucan synthase assessed as [3H]UDPG incorporation; outline: as §1
Candida parapsilosis [10] = assay: Antifungal activity against Candida parapsilosis ATCC 22019 by CLSI method; assay type: functional; details: Lodderomyces parapsilosis
Candida albicans [11] = assay: Antifungal activity against Candida albicans ATCC 90028 by CLSI method; assay type: functional
[12] = Inhibition of Candida metapsilosis am-2006-0113 glucan synthase assessed as [3H]UDPG incorporation; outline: as §1
Nakaseomyces glabratus [13] = assay: Antifungal activity against Candida glabrata T51916 by CLSI method; assay type: functional
Candida albicans [14] = assay: Antifungal activity against Candida albicans M122 by CLSI method; assay type: functional
[15] = Inhibition of Candida parapsilosis ATCC 22019 glucan synthase by assessed as [3H]UDPG incorporation; outline: as §1
[16] = Inhibition of Candida glabrata T51916 glucan synthase assessed as [3H]UDPG incorporation; parameters: species or system Nakaseomyces glabratus; outline: as §1
[17] = Inhibition of Candida orthopsilosis H10 glucan synthase assessed as [3H]UDPG incorporation; outline: as §1
Saccharomyces cerevisiae [18] = assay: Antifungal activity against Saccharomyces cerevisiae BY4742-FKS1P649A mutant by CLSI method; assay type: functional
Outline: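 Broth microdilution following CLSI M27-A2, run in YPD broth (1% yeast extract, 2% Bacto peptone, 2% dextrose). MICs are geometric means of at least three repetitions on three separate days.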

Nakaseomyces glabratus [19] = assay: Antifungal activity against Candida glabrata ATCC 90030 by CLSI method; assay type: functional
[20] = Inhibition of Candida albicans Sc5314 glucan synthase assessed as [3H]UDPG incorporation; outline: as §1
[21] = Inhibition of Candida albicans ATCC 36082 glucan synthase assessed as [3H]UDPG incorporation; outline: as §1
[22] = Inhibition of Candida orthopsilosis 981224 glucan synthase assessed as [3H]UDPG incorporation; outline: as §1
[23] = Inhibition of Candida albicans ATCC 90028 glucan synthase assessed as [3H]UDPG incorporation; outline: as §1
[24] = Inhibition of Saccharomyces cerevisiae BY4742 glucan synthase assessed as [3H]UDPG incorporation; outline: as §1
Candida metapsilosis [25] = assay: Antifungal activity against Candida metapsilosis am-2006-0113 by CLSI method; assay type: functional; details: Lodderomyces metapsilosis
Candida parapsilosis [26] = assay: Antifungal activity against Candida parapsilosis H4 by CLSI method; assay type: functional; details: Lodderomyces parapsilosis
Candida parapsilosis [27] = assay: Antifungal activity against Candida parapsilosis H5 by CLSI method; assay type: functional; details: Lodderomyces parapsilosis
[28] = Inhibition of Saccharomyces cerevisiae BY4742-FKS1P649A mutant glucan synthase assessed as [3H]UDPG incorporation; outline: as §1
[29] = Inhibition of Candida glabrata ATCC 90030 glucan synthase assessed as [3H]UDPG incorporation; parameters: species or system Nakaseomyces glabratus; outline: as §1
Candida orthopsilosis [30] = assay: Antifungal activity against Candida orthopsilosis H10 by CLSI method; assay type: functional; details: Lodderomyces orthopsilosis
Candida orthopsilosis [31] = assay: Antifungal activity against Candida orthopsilosis 981224 by CLSI method; assay type: functional; details: Lodderomyces orthopsilosis

CCCCCOc1ccc(-c2ccc(-c3ccc(C(=O)N[C@H]4C[C@@H](O)[C@@H](O)NC(=O)[C@@H]5[C@@H](O)[C@@H](C)CN5C(=O)[C@H]([C@@H](C)O)NC(=O)[C@H]([C@H](O)[C@@H](O)c5ccc(O)cc5)NC(=O)[C@@H]5C[C@@H](O)CN5C(=O)[C@H]([C@@H](C)O)NC4=O)cc3)cc2)cc1 [ANIDULAFUNGIN] ({pTerphenylCO(4''-OnC5H11)}-[Orn(4R-OH,5R-OH)]T[Hyp][hTyr(3S-OH,4S-OH)]T[Pro(3S-OH,4S-Me)]; lactam 1-C) gave an MIC (Saccharomyces cerevisiae [1]) of 0.03 mg/L (≈ 0.0263 µM), an MIC (Candida albicans [2]) of 0.08 mg/L (≈ 0.0702 µM) and an MIC (Saccharomyces cerevisiae [3]) of 0.015 mg/L (≈ 0.0132 µM). It also gave an IC50 [4] of 0.1333 mg/L (≈ 0.117 µM), a Ki [4] of 0.129 mg/L (≈ 0.113 µM) and an MIC (Candida albicans [5]) of 0.02 mg/L (≈ 0.0175 µM). It also gave an IC50 [6] of 0.53013 mg/L (≈ 0.465 µM), a Ki [6] of 0.646 mg/L (≈ 0.567 µM) and an IC50 [7] of 0.23707 mg/L (≈ 0.208 µM). The Ki [7] was 0.43167 mg/L (≈ 0.379 µM), the MIC (Candida metapsilosis [8]) was 0.79 mg/L (≈ 0.693 µM) and the IC50 [9] was 0.11012 mg/L (≈ 0.0966 µM). For the same compound, the Ki [9] was 0.3685 mg/L (≈ 0.323 µM), the MIC (Candida parapsilosis [10]) was 1.1 mg/L (≈ 0.965 µM) and the MIC (Candida albicans [11]) was 0.02 mg/L (≈ 0.0175 µM). It also gave an IC50 [12] of 0.1264 mg/L (≈ 0.111 µM), a Ki [12] of 0.0414 mg/L (≈ 0.0363 µM) and an MIC (Nakaseomyces glabratus [13]) of 1.59 mg/L (≈ 1.39 µM). It also gave an MIC (Candida albicans [14]) of 0.15 mg/L (≈ 0.132 µM), an IC50 [15] of 0.44203 mg/L (≈ 0.388 µM) and a Ki [15] of 0.6395 mg/L (≈ 0.561 µM). It also gave an IC50 [16] of 0.20686 mg/L (≈ 0.181 µM), a Ki [16] of 0.712 mg/L (≈ 0.624 µM) and an IC50 [17] of 0.16317 mg/L (≈ 0.143 µM). The Ki [17] was 0.111 mg/L (≈ 0.0973 µM), the MIC (Saccharomyces cerevisiae [18]) was 0.5 mg/L (≈ 0.438 µM) and the MIC (Nakaseomyces glabratus [19]) was 0.05 mg/L (≈ 0.0438 µM). For the same compound, the IC50 [20] was 0.00089 mg/L (≈ 0.000781 µM), the Ki [20] was 0.00133 mg/L (≈ 0.00117 µM) and the IC50 [21] was 0.00183 mg/L (≈ 0.0016 µM). For the same compound, the Ki [21] was 0.00063 mg/L (≈ 0.000553 µM), the IC50 [22] was 0.1419 mg/L (≈ 0.124 µM) and the Ki [22] was 0.0465 mg/L (≈ 0.0408 µM). The IC50 [23] was 0.00163 mg/L (≈ 0.00143 µM), the Ki [23] was 0.00143 mg/L (≈ 0.00125 µM) and the IC50 [24] was 0.10737 mg/L (≈ 0.0942 µM). For the same compound, the Ki [24] was 0.06895 mg/L (≈ 0.0605 µM), the MIC (Candida metapsilosis [25]) was 0.63 mg/L (≈ 0.553 µM) and the MIC (Candida parapsilosis [26]) was 2.24 mg/L (≈ 1.96 µM). For the same compound, the MIC (Candida parapsilosis [27]) was 1.59 mg/L (≈ 1.39 µM), the IC50 [28] was 1.663 mg/L (≈ 1.46 µM) and the Ki [28] was 2.374 mg/L (≈ 2.08 µM). The IC50 [29] was 0.00377 mg/L (≈ 0.00331 µM), the MIC (Candida orthopsilosis [30]) was 0.79 mg/L (≈ 0.693 µM) and the MIC (Candida orthopsilosis [31]) was 1.26 mg/L (≈ 1.11 µM).

Reference: ChEMBL document CHEMBL1275435, “A naturally occurring proline-to-alanine amino acid change in Fks1p in Candida parapsilosis, Candida orthopsilosis, and Candida metapsilosis accounts for reduced echinocandin susceptibility” (Antimicrob Agents Chemother, 2008)
